Experimental data from ChEMBL document CHEMBL1649346, “Antiproliferative activity of phenylbutyrate ester of haloperidol metabolite II [(±)-MRJF4] in prostate cancer cells” (Eur J Med Chem, 2011).
Values joined by “and” are separate entries in the source; they are usually repeats but may differ in a detail not shown here. Equal values may be shown once. Active and inactive are the calls of the source. The rule behind the calls is not given here.

Columns and labels:
[1] = tested on: LNCaP; test: Antiproliferative activity against human LNCAP cells after 24 hrs by MTT assay; type: functional, cell-based
Method in brief: (§1)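 LNCaP cells were grown in RPMI 1640 with 10% heat-inactivated FBS, penicillin/streptomycin, HEPES, 1 mM pyruvate and 2.5 g/L glucose. PC3 cells were grown in RPMI 1640 with 10% FBS and penicillin/streptomycin, at 37 °C in 5% CO₂. Cells were seeded at 4 × 10⁴ per well and left to adhere overnight. Compounds were diluted 1:1000 from DMSO stocks, with a 0.1% DMSO vehicle, and incubated 24–96 h without medium change. MTT was added for 4 h, the formazan dissolved in DMSO, and A570 read. Runs were in quadruplicate; ED50 was taken from dose-effect curves against vehicle.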

[2] = target: D(3) dopamine receptor (Rattus norvegicus, UniProt P19020); test: Displacement radioligand form dopamine D3 receptor in rat olfactory tubercle by liquid scintillation counting; type: tissue-based
[3] = tested on: PC-3; test: Antiproliferative activity against human PC3 cells after 24 hrs by MTT assay; type: functional, cell-based; conditions: PC-3, 24 h; method in brief: as §1
[4] = Displacement of [3H]DTG from sigma 2 receptor in guinea pig brain membrane after 120 mins by liquid scintillation counting; type: cell membranes, Cavia porcellus
Method in brief: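 Guinea pig membranes were incubated 120 min at room temperature with 3 nM [³H]DTG and (+)-SKF10,047 to mask σ1 sites, in 50 mM Tris-HCl pH 8.0. DTG defined nonspecific binding. Samples were filtered on PEI-presoaked glass-fibre filters, washed and counted by liquid scintillation; Ki was calculated.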

[5] = tested on: LNCaP; test: Antiproliferative activity against human LNCAP cells after 72 hrs by MTT assay; type: functional, cell-based; method in brief: as §1
[6] = target: T1, Histone deacetylase (Homo sapiens) (UniProt Q13547+O15379+Q9UBN7+Q92769+Q9UQL6+Q8WUI4+Q9BY41+Q96DB2+P56524+Q9UKV0+Q969S8); test: Inhibition of HDAC in human PC3 cells at 10 uM after 10 mins by fluorometric assay; type: cell-based; conditions: PC-3
Method in brief: (§2)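 LNCaP or PC3 cells were seeded at 3 × 10⁵ per dish, left overnight, then treated in medium for 1 h (and 24 h). Cells were PBS-washed and lysed, and nuclear protein was extracted with the NE-PER kit. Extracts received assay buffer only plus Fluor de Lys substrate, 10 min at 25–37 °C, then developer. Fluorescence was read at ex 360/em 460 nm relative to DMSO-treated control, in triplicate.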

[7] = tested on: LNCaP; test: Antiproliferative activity against human LNCAP cells after 48 hrs by MTT assay; type: functional, cell-based; method in brief: as §1
[8] = tested on: PC-3; test: Antiproliferative activity against human PC3 cells after 48 hrs by MTT assay; type: functional, cell-based; conditions: PC-3, 48 h; method in brief: as §1
[9] = target: Sigma non-opioid intracellular receptor 1 (Cavia porcellus, UniProt Q60492); test: Displacement of [3H]-(+)-pentazocine from sigma 1 receptor in guinea pig brain membrane after 150 mins by liquid scintillation counting; type: cell membranes
Method in brief: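 Guinea pig membranes were incubated to equilibrium, 150 min at 37 °C, with 3 nM [³H]-(+)-pentazocine (45 Ci/mmol) and increasing levels of displacer in 50 mM Tris-HCl pH 7.4. Haloperidol defined nonspecific binding. Samples were filtered on PEI-presoaked glass-fibre filters, washed with ice-cold buffer and counted by liquid scintillation; Ki was calculated.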

[10] = tested on: PC-3; test: Antiproliferative activity against human PC3 cells at 10 uM after 96 hrs by MTT assay; type: functional, cell-based
Method in brief: (§3)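 Percent growth was scored against vehicle-treated control (0.1% DMSO, 1:1000 dilution of DMSO stock) using the MTT assay. LNCaP cells were in supplemented RPMI 1640 with HEPES, pyruvate and glucose; PC3 cells were in RPMI 1640 with 10% FBS. Cells were seeded at 4 × 10⁴ per well and exposed 24, 48, 72 or 96 h. MTT was added for 4 h, the formazan dissolved in DMSO, and A570 read; n = 4.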

[11] = tested on: LNCaP; test: Antiproliferative activity against human LNCAP cells at 10 uM after 96 hrs by MTT assay; type: functional, cell-based; method in brief: as §3
[12] = target: T1, Histone deacetylase (Homo sapiens); test: Inhibition of HDAC in human LNCAP cells at 10 uM after 10 mins by fluorometric assay; type: cell-based; method in brief: as §2
[13] = tested on: LNCaP; test: Antiproliferative activity against human LNCAP cells after 96 hrs by MTT assay; type: functional, cell-based; method in brief: as §1
[14] = tested on: LNCaP; test: Antiproliferative activity against human LNCAP cells at 10 to 25 uM after 24 hrs by MTT assay; type: functional; method in brief: as §3
[15] = target: T1, Histone deacetylase (Homo sapiens); test: Inhibition of HDAC in human HeLa cells at 10 uM after 10 mins by fluorometric assay; type: cell-based
Method in brief: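 The HDAC fluorescent activity kit was used with supplied HeLa extract. Test agent was added in assay buffer, with trichostatin A (1 µM listed) as full-inhibition control. The reaction was started with acetyl-lysine Fluor de Lys substrate at 25–37 °C and stopped after 10 min with developer, then held 10–15 min at room temperature. Fluorescence was read at ex 360/em 460 nm. Percent inhibition was taken against the uninhibited reaction, in triplicate.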

[16] = tested on: PC-3; test: Antiproliferative activity against human PC3 cells at 10 to 25 uM after 24 hrs by MTT assay; type: functional; method in brief: as §3
[17] = tested on: PC-3; test: Antiproliferative activity against human PC3 cells after 72 hrs by MTT assay; type: functional, cell-based; conditions: PC-3, 72 h; method in brief: as §1
[18] = tested on: PC-3; test: Antiproliferative activity against human PC3 cells after 96 hrs by MTT assay; type: functional, cell-based; conditions: PC-3, 96 h; method in brief: as §1
[19] = target: D(2) dopamine receptor (Rattus norvegicus, UniProt P61169); test: Displacement radioligand form dopamine D2 receptor in rat striatum by liquid scintillation counting; type: tissue-based
[20] = target: T1, Histone deacetylase (Homo sapiens); conditions: HeLa, 1.5 mM

Sequence of D(3) dopamine receptor (P19020 whole entry): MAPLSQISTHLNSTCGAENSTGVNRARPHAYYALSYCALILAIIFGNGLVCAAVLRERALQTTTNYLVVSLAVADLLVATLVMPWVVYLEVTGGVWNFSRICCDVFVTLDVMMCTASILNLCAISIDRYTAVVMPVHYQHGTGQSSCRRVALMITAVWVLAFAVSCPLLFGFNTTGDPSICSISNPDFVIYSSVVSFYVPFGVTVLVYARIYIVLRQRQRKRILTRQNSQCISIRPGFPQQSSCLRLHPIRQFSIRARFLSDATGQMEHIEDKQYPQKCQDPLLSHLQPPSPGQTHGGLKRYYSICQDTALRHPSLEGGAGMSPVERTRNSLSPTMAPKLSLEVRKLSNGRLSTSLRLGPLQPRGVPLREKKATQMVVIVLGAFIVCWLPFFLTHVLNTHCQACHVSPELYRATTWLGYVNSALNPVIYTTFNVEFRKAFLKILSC
Sequence of Sigma non-opioid intracellular receptor 1 (Q60492 whole entry): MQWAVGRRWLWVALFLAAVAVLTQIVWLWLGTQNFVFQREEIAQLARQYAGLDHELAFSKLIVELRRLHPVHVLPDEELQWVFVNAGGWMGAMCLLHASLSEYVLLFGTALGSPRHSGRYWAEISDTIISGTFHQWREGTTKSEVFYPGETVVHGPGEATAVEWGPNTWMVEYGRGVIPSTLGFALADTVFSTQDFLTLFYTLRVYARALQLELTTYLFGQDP
Sequence of D(2) dopamine receptor (P61169 whole entry): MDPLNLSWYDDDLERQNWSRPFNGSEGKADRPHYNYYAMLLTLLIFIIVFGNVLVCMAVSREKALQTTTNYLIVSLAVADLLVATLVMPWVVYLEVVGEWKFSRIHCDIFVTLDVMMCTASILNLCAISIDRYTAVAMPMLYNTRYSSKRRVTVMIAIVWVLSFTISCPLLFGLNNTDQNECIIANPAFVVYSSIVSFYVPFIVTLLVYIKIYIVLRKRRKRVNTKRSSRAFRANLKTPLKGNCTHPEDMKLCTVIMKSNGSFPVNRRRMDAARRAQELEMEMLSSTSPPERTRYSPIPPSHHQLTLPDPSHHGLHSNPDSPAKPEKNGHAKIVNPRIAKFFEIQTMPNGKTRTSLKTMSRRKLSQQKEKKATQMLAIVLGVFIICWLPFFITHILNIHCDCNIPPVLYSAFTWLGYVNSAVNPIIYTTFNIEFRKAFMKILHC

IC50 [1] [µM] | IC50 [3] [µM] | Ki [4] [µM] | IC50 [5] [µM] | inhibition [6] | IC50 [7] [µM] | IC50 [8] [µM] | Ki [9] [µM] | inhibition [12] | IC50 [13] [µM] | inhibition [15] | IC50 [17] [µM] | IC50 [18] [µM] | Ki [19] [µM] | inhibition [20] [%] | SMILES | Ki [2] [µM] | Activity [10] | Activity [11] | Activity [14] | Activity [16] [%]
10.9 | 12.9 | 0.105 | 8.13 | inactive | 8.83 | 11 | 0.162 | inactive | 6.65 | inactive | 7.8 | 6.78 | > 5 | – | O=C(CCCc1ccccc1)OC(CCCN1CCC(O)(c2ccc(Cl)cc2)CC1)c1ccc(F)cc1 (racemic) | > 5 | Active | Active | 45% and 40% and 20% | 10
2320 | 2270 | > 10 | – | – | – | – | > 10 | – | – | – | – | – | – | 60 | O=C(O)CCCc1ccccc1 | – | – | – | – | –
– | – | 0.016 | – | – | – | – | – | – | – | – | – | – | – | – | O=C(CCCN1CCC(O)(c2ccc(Cl)cc2)CC1)c1ccc(F)cc1 [HALOPERIDOL] | – | – | – | – | –

SMILES | IC50 [1] [µM] | IC50 [3] [µM] | Ki [4] [µM] | IC50 [5] [µM] | inhibition [6] | IC50 [7] [µM] | IC50 [8] [µM] | Ki [9] [µM] | inhibition [12] | IC50 [13] [µM] | inhibition [15] | IC50 [17] [µM] | IC50 [18] [µM] | Ki [19] [µM] | inhibition [20] [%] | Ki [2] [µM] | Activity [10] | Activity [11] | Activity [14] | Activity [16] [%]
OC(CCCN1CCC(O)(c2ccc(Cl)cc2)CC1)c1ccc(F)cc1 (centres undefined) [HYDROXYHALOPERIDOL] | 177 | 208 | 0.00098 | – | – | – | – | – | – | – | – | – | – | – | – | 1.1 | – | – | – | –
